Sampled rows, rich in hits. Any-hit rate of the full collection: about 2.3%.
TRPC6 inhibitor: mouse TRPC6 channel inhibitors, primary screen, cell-based, HEK293, membrane potential dye; Short transient receptor potential channel 6 (Mus musculus), Q61143; ACh-evoked depolarization; active compounds read low; B-score at 10 µM; AID 2553, 2010; 1.1% of 310,000 active;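 active = B-score under library mean minus 3 SD, initial fluorescence not abnormally high, positive integrated signal ratio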;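 note: B-score derived from integrated fluorescence ratio over the kinetic read; more negative B-score means stronger inhibition of depolarization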
TRPC4 potent: positive allosteric modulators of TRPC4, primary screen, cell-based, mouse TRPC4beta, HEK293 mu-opioid, Fluo-4 calcium; Short transient receptor potential channel 4 (Mus musculus), Q9QUQ5; DAMGO EC20, Fluo-4 Ca2+ flux; active compounds read high; B-score at 10 µM; 0.42% of 310,000 active; AID 2227, 2009;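 active = B-score of calcium response area above 5 SD of library B-scores, with initial fluorescence ratio within 5 SD of library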;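 note: B-score of integrated fluorescence ratio over time as area under calcium response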
TRPC6 act: mouse TRPC6 channel activators, primary screen, cell-based, HEK293, membrane potential dye. B-score at 10 µM. HEK293-TRPC6 membrane potential dye fluorescence; active compounds read high. 0.13% of 310,000 active. Short transient receptor potential channel 6 (Mus musculus), Q61143;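 active = B-score of the integrated fluorescence ratio above library mean plus 3 SD, and starting fluorescence ratio within library mean plus 5 SD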;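 note: higher score means more depolarization so channel activation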
TRPC4 block: inhibitors of mouse TRPC4 channel, primary screen, Fluo4 calcium, HEK293 TRPC4beta/mu-opioid cells | AID 2247, 2010 | Short transient receptor potential channel 4 (Mus musculus), Q9QUQ5 | DAMGO-evoked Fluo4 calcium flux; active compounds read low | 0.39% of 300,000 active | B-score at 10 µM;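 active = B-score over 3 SD under the library average, no early fluorescence shift, positive overall ratio signal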
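Test system – stable TRPC4beta/mu-opioid receptor HEK293 cells · Probe or stimulus – DAMGO, a submaximal dose followed by a maximal one · Dosing – one concentration per compound · Signal – Fluo4 calcium fluorescence by kinetic imaging, 5 s 1 Hz baseline · Evaluation – per-well B score of integrated baseline-normalized Fluo4 ratio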
TRPC4 agonist: activators of mouse TRPC4 channel, primary screen, Fluo4 calcium, HEK293 TRPC4beta/mu-opioid cells | Fluo4 calcium fluorescence; active compounds read high | B-score at 10 µM | 0.49% of 310,000 active | AID 2237, 2010;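 active = B-score above 5 SD of library B-scores, and initial fluorescence ratio not above library mean plus 5 SD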;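 note: positive B-score marks a calcium rise read as TRPC4 activation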
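Assay system: HEK293 cells stably co-expressing mouse TRPC4beta and mu-opioid receptor / Timing: Fluo4 dye loading 45 min at room temperature, 110 s recording / Signal: Fluo4 calcium-sensitive dye fluorescence, kinetic, 1 Hz baseline / Read-out: integrated baseline-normalised fluorescence ratio, converted to per-well B score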
TRPC4 sel inh 2: second check of whether TRPC6 inhibitors also affect mouse TRPC4; shares compounds with TRPC6 inhibitor; HEK293 TRPC4/MOR, membrane potential dye fluorescence; channel activated by saturating DAMGO dose; inhibition, % at 10 µM; 42% of 920 active;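 active = compounds whose fluorescence signal differed from control wells by over 3 SD, either direction, in both duplicate plates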
TRPC4 spec: mouse TRPC4 modulation by TRPC6 hits, confirmation, selectivity assay for TRPC6 inhibitor project, cell-based, HEK293 TRPC4/mu-opioid, membrane potential dye | shares compounds with TRPC6 inhibitor | membrane potential fluorescence | activity change, negative = inhibition, % at 10 µM | 61% of 920 active | AID 2777, 2010;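 active = rise or fall in signal beyond 3 SD of buffer-only wells in both replicate plates, either sign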;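 note: integrated kinetic ratio of fluorescence range over baseline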
HEK293 MPD ctr 2-1: nonspecific membrane potential effects, parental HEK293, confirmation, counter-screen for TRPC6 inhibitor project, cell-based, second counter screen. shares compounds with TRPC6 inhibitor. parental HEK293 membrane potential dye fluorescence; maximal acetylcholine challenge after compound addition. signal change vs control, % at 10 µM. 31% of 920 active. AID 2779, 2010;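 active = membrane potential signal moving either way by over 3 SD of the maximum-effect control, in both duplicate plates, meaning non-specific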
HEK293 MPD ctr-1: membrane potential modulation in parental HEK293, confirmation, counter-screen for TRPC6 inhibitor project, cell-based; shares compounds with TRPC6 inhibitor; parental HEK293 membrane potential dye fluorescence; membrane potential signal change, % at 10 µM; 60% of 920 active; AID 2780, 2010;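 active = membrane potential signal shifting up or down by more than 3 SD of buffer-only wells, on both duplicate plates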
HEK293 MPD ctr-2: parental HEK293 membrane potential modulation, confirmation, counter-screen for TRPC6 modulator project, cell-based; 51% of 2,400 active; membrane potential signal change, % at 10 µM; membrane potential dye fluorescence; AID 488924, 2010; shares compounds with TRPC6 inhibitor;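 active = membrane potential signal moves up or down beyond 5 SD from buffer-only wells, on both duplicate plates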
HEK293 MPD ctr 2-2: parental HEK293 nonspecific activity of TRPC6 modulators, second screen. shares compounds with TRPC6 inhibitor. inhibition, % at 10 µM. membrane potential dye fluorescence; after compound, maximal acetylcholine stimulation. 14% of 2,400 active;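 active = membrane potential signal drops by more than 5 SD from the mean control signal, in both duplicate plates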;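 note: plate controls were acetylcholine ECmax control wells for no effect and buffer only wells for full effect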
TRPC4 ctr mod: TRPC4 modulation by TRPC6 hit compounds, confirmation, selectivity assay for TRPC6 modulator project, cell-based, HEK293 TRPC4/mu-opioid, membrane potential dye, mouse; membrane potential fluorescence; 69% of 2,400 active; percent change from control (negative = decrease, positive = increase), % at 10 µM; shares compounds with TRPC6 inhibitor; AID 488927, 2010;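 active = membrane potential signal moved up or down beyond 5 SD of buffer control wells, in both duplicate plates, actives on both sides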;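 note: plate controls were assay buffer wells for no effect and DAMGO maximal-effect wells for full effect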
TRPC4 ctr inh 2: second check of whether TRPC6 modulators also affect mouse TRPC4 | shares compounds with TRPC6 inhibitor | HEK293 TRPC4/mu-opioid, membrane potential dye fluorescence; stimulated with maximal-effect DAMGO | inhibition, % at 10 µM | 55% of 2,400 active | AID 488928;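 active = drop in membrane potential signal beyond 5 SD of the control wells in both duplicate plates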;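 note: TRPC4 counter screen for TRPC6 hits run under conditions tuned for TRPC6 not TRPC4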
TRPC6 block conf: mouse TRPC6 channel inhibitors, confirmation, HEK293 cells, membrane potential dye, duplicate; shares compounds with TRPC6 inhibitor; ACh-evoked depolarization; inhibition, % at 10 µM; 43% of 3,300 active; AID 488960, 2010;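 active = fluorescence ratio falls more than 5 SD below the full-stimulation control mean, in both duplicate runs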;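 note: integrated fluorescence ratio of peak minus minimum over baseline after agonist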
TRPC6 act confirm: mouse TRPC6 channel activators, confirmation, HEK293 cells, membrane potential dye, duplicate. activation, % at 10 µM. shares compounds with TRPC6 inhibitor. HEK293-TRPC6 membrane potential dye fluorescence, FDSS. 11% of 2,800 active. AID 488961, 2010;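 active = ratio signal rise beyond 5 SD above unstimulated control wells' mean, seen in both duplicate runs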;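 note: plate controls were buffer EC0 wells for no effect and acetylcholine ECmax response for full effect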
Starred values were filed as active, the others as inactive; i = inactive; · = no result given.

SMILES	TRPC6 inhibitor	TRPC4 potent	TRPC6 act	TRPC4 block	TRPC4 agonist	HEK293 MPD ctr-2	HEK293 MPD ctr 2-2	TRPC4 ctr mod	TRPC4 ctr inh 2	TRPC6 block conf	TRPC6 act confirm	others
O=C(Nc1ccc(Cl)cn1)c1cccc2c(Br)cccc12	i	i	i	i	i	·	·	·	·	·	·
C[C@H](NC(=O)C1CC(=O)N(c2ccc3c(c2)OCO3)C1)C(=O)NC1CCCCC1 (some centres not stated)	i	i	i	i	i	·	·	·	·	·	·
Cc1c(Cc2ccccc2)c(NCCN(C)C)n2c(nc3ccccc32)c1C#N	-6*	i	i	i	i	i	i	i	54%*	i	i
COc1ccc(/C=C/CN2CCC(Oc3ccc(C(=O)N4CCCCC4)cc3)CC2)cc1	i	i	i	i	i	·	·	·	·	·	·
Cc1cccn2c(=O)c3cc(C(=O)NC4CCCCC4)c(=N)n(CCN4CCOCC4)c3nc12	i	i	i	i	i	·	·	·	·	·	·
Cc1cccc(C(=O)NNC2=C(C(=O)C(F)(F)F)CCC2)c1O	-7.6*	i	i	i	i	·	·	·	·	i	i	TRPC4 sel inh 2=i;TRPC4 spec=-12%*;HEK293 MPD ctr 2-1=i;HEK293 MPD ctr-1=-190%*
COc1ccc(CCn2nc(C)c([N+](=O)[O-])c2C)cc1	-5.2*	i	i	i	i	i	i	20%*	i	i	·
O=C(COc1ccccc1)NCCSc1ccccc1	-5.8*	i	i	i	i	i	i	8.5%*	i	i	·

Screens: PubChem, Johns Hopkins Ion Channel Center
